Measurements reported in ChEMBL document CHEMBL1154674, “Synthesis and evaluation of three 18F-labeled aminophenylbenzothiazoles as amyloid imaging agents” (J Med Chem, 2009).

Key:
Format in all cases: ADME, organism-based, Macaca mulatta
[1] = Drug level in normal rhesus monkey pons assessed as standard uptake value at 109.4 MBq, iv after 37.5 mins by microPET; conditions: in vivo, 0.625 h
[2] = Drug level in normal rhesus monkey pons assessed as standard uptake value at 109.4 MBq, iv after 105 mins by microPET; conditions: in vivo, 1.75 h
[3] = Drug level in normal rhesus monkey cerebellum assessed as standard uptake value at 109.4 MBq, iv after 15.5 mins by microPET; conditions: in vivo
[4] = Drug level in normal rhesus monkey frontal cortex assessed as standard uptake value at 109.4 MBq, iv after 1.5 mins by microPET; conditions: in vivo, 0.025 h
In short: (§1)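 One normal rhesus monkey, each tracer given iv via the vena saphena (81.2, 96.3 or 109.4 MBq), with 1 day between tracer injections. Dynamic brain μPET over 180 min used frames of 5 × 60 s, 5 × 120 s, 9 × 300 s and 12 × 600 s. Images were reconstructed by filtered back projection with a RAMP filter. Regional time-activity curves were expressed as SUV.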

[5] = Drug level in normal rhesus monkey cerebellum assessed as standard uptake value at 109.4 MBq, iv after 0.625 mins by microPET; conditions: in vivo, 38 s
[6] = Drug level in normal rhesus monkey white matter assessed as standard uptake value at 109.4 MBq, iv after 32.5 mins by microPET; conditions: in vivo
[7] = Drug level in normal rhesus monkey parietal cortex assessed as standard uptake value at 81.2 MBq, iv after 12 mins by microPET; conditions: in vivo, 0.2 h
[8] = Drug level in normal rhesus monkey parietal cortex assessed as standard uptake value at 81.2 MBq, iv after 14 mins by microPET; conditions: in vivo
[9] = Drug level in normal rhesus monkey parietal cortex assessed as standard uptake value at 81.2 MBq, iv after 22.5 mins by microPET; conditions: in vivo, 0.375 h
[10] = Drug level in normal rhesus monkey white matter assessed as standard uptake value at 81.2 MBq, iv after 17.5 mins by microPET; conditions: in vivo
[11] = Drug level in normal rhesus monkey white matter assessed as standard uptake value at 81.2 MBq, iv after 155 mins by microPET; conditions: in vivo
[12] = Drug level in normal rhesus monkey thalamus assessed as standard uptake value at 81.2 MBq, iv after 4.5 mins by microPET; conditions: in vivo, 0.075 h
[13] = Drug level in normal rhesus monkey frontal cortex assessed as standard uptake value at 81.2 MBq, iv after 42.5 mins by microPET; conditions: in vivo
[14] = Drug level in normal rhesus monkey frontal cortex assessed as standard uptake value at 81.2 MBq, iv after 1.5 mins by microPET; conditions: in vivo, 0.025 h
In short: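 Single normal rhesus monkey; each tracer given iv via the vena saphena, with 1 day between tracer injections. Dynamic μPET ran 180 min (5×60 s, 5×120 s, 9×300 s, 12×600 s). Images were reconstructed by filtered back projection with a RAMP filter. Regional time-activity curves were expressed as SUV.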

[15] = Drug level in normal rhesus monkey cerebellum assessed as standard uptake value at 81.2 MBq, iv after 4.5 mins by microPET; conditions: in vivo, 0.075 h; in short: as §1
[16] = Drug level in normal rhesus monkey cerebellum assessed as standard uptake value at 152.9 MBq, iv after 14 mins by microPET; conditions: in vivo
In short: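 One normal rhesus monkey received each tracer via the vena saphena, with 1 day between injections. Dynamic μPET ran 180 min for 18F tracers (5×60 s, 5×120 s, 9×300 s, 12×600 s) and 90 min for the 11C tracer (5×60 s, 5×120 s, 9×300 s, 3×600 s). Filtered back-projection reconstruction (RAMP filter) was used. Time-activity curves were drawn to give regional SUV.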

[17] = Drug level in normal rhesus monkey frontal cortex assessed as standard uptake value at 152.9 MBq, iv after 65 mins by microPET; conditions: in vivo
In short: (§2)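 Single normal rhesus monkey; tracer given iv via the vena saphena, 1 day apart from the other tracer injections. Dynamic μPET ran 90 min (5×60 s, 5×120 s, 9×300 s, 3×600 s). Images were reconstructed by filtered back projection with a RAMP filter. Regional time-activity curves were expressed as SUV.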

[18] = Drug level in normal rhesus monkey frontal cortex assessed as standard uptake value at 152.9 MBq, iv after 85 mins by microPET; conditions: in vivo; in short: as §2
[19] = Drug level in normal rhesus monkey white matter assessed as standard uptake value at 152.9 MBq, iv after 2.5 mins by microPET; conditions: in vivo
[20] = Drug level in normal rhesus monkey white matter assessed as standard uptake value at 152.9 MBq, iv after 3.5 mins by microPET; conditions: in vivo
[21] = Drug level in normal rhesus monkey white matter assessed as standard uptake value at 152.9 MBq, iv after 47.5 mins by microPET; conditions: in vivo
[22] = Drug level in normal rhesus monkey thalamus assessed as standard uptake value at 152.9 MBq, iv after 17.5 mins by microPET; conditions: in vivo
[23] = Drug level in normal rhesus monkey thalamus assessed as standard uptake value at 152.9 MBq, iv after 22.5 mins by microPET; conditions: in vivo, 0.375 h
[24] = Drug level in normal rhesus monkey pons assessed as standard uptake value at 152.9 MBq, iv after 65 mins by microPET; conditions: in vivo
[25] = Drug level in normal rhesus monkey parietal cortex assessed as standard uptake value at 152.9 MBq, iv after 8 mins by microPET; conditions: in vivo
[26] = Drug level in normal rhesus monkey parietal cortex assessed as standard uptake value at 96.3 MBq, iv after 115 mins by microPET; conditions: in vivo
[27] = Drug level in normal rhesus monkey thalamus assessed as standard uptake value at 96.3 MBq, iv after 52.5 mins by microPET; conditions: in vivo, 0.875 h
[28] = Drug level in normal rhesus monkey thalamus assessed as standard uptake value at 96.3 MBq, iv after 155 mins by microPET; conditions: in vivo
[29] = Drug level in normal rhesus monkey pons assessed as standard uptake value at 96.3 MBq, iv after 12 mins by microPET; conditions: in vivo, 0.2 h
[30] = Drug level in normal rhesus monkey pons assessed as standard uptake value at 96.3 MBq, iv after 17.5 mins by microPET; conditions: in vivo
[31] = Drug level in normal rhesus monkey pons assessed as standard uptake value at 96.3 MBq, iv after 125 mins by microPET; conditions: in vivo
[32] = Drug level in normal rhesus monkey parietal cortex assessed as standard uptake value at 96.3 MBq, iv after 1.5 mins by microPET; conditions: in vivo, 0.025 h
[33] = Drug level in normal rhesus monkey frontal cortex assessed as standard uptake value at 96.3 MBq, iv after 2.5 mins by microPET; conditions: in vivo
[34] = Drug level in normal rhesus monkey frontal cortex assessed as standard uptake value at 96.3 MBq, iv after 4.5 mins by microPET; conditions: in vivo, 0.075 h
[35] = Drug level in normal rhesus monkey frontal cortex assessed as standard uptake value at 96.3 MBq, iv after 145 mins by microPET; conditions: in vivo
[36] = Drug level in normal rhesus monkey frontal cortex assessed as standard uptake value at 96.3 MBq, iv after 175 mins by microPET; conditions: in vivo

For `Nc1ccc2nc(-c3ccc([18F])cc3)sc2c1`, the SUV [1] was 4.73, the SUV [2] was 4.79 and the SUV [3] was 4.94. The SUV [4] was 3.35, the SUV [5] was 2.19 and the SUV [6] was 3.36.

In the case of `CNc1ccc2nc(-c3ccc([18F])cc3)sc2c1`, the SUV [7] is reported as 4.756, the SUV [8] is reported as 4.798 and the SUV [9] is reported as 4.538. It also gave an SUV [10] of 3.647, an SUV [11] of 4.236 and an SUV [12] of 4.054. For the same compound, the SUV [13] was 5.476, the SUV [14] was 3.245 and the SUV [15] was 2.964.

In the case of `[11CH3]Nc1ccc(-c2nc3ccc(O)cc3s2)cc1` [PITTSBURGH COMPOUND B], the SUV [16] is reported as 2.11, the SUV [17] is reported as 0.653 and the SUV [18] is reported as 0.625. The SUV [19] was 0.752, the SUV [20] was 1.053 and the SUV [21] was 0.943. It also gave an SUV [22] of 2.159, an SUV [23] of 1.903 and an SUV [24] of 0.852. It also gave an SUV [25] of 2.207.

`CN(C)c1ccc2nc(-c3ccc([18F])cc3)sc2c1` showed an SUV [26] of 1.3, an SUV [27] of 2.26 and an SUV [28] of 1.92. For the same compound, the SUV [29] was 1.55, the SUV [30] was 1.51 and the SUV [31] was 1.88. For the same compound, the SUV [32] was 1.7, the SUV [33] was 1.8 and the SUV [34] was 1.64. For the same compound, the SUV [35] was 1.44 and the SUV [36] was 1.49.
